Measured values taken from ChEMBL document CHEMBL1124568, “2,4-Diamino-5-benzylpyrimidines as antibacterial agents. 13. Some alkenyl derivatives with high in vitro activity against anaerobic organisms” (J Med Chem, 1989).
In brackets after ≈: the same amount, converted by molar mass.

What was measured:
[1] = Half-life in dogs Plasma; type: ADME, organism-based, Canis lupus familiaris; details: dog
How it was run: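 Two fasted (18 h) male beagles received 5 mg/kg […] (free base), co-dosed with 5 mg/kg trimethoprim in propylene glycol. Jugular plasma was sampled from 0.17 to 24 h. Drug was extracted, separated by TLC and read by fluorescence densitometry. t1/2 came from least-squares linear regression of the postabsorption segment of the plasma curve.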

Phocaeicola vulgatus = assay: Ratio of antibacterial (Bacteroides vulgatus) activities compared to that of trimethoprim and metronidazole; type: functional
[2] = tested on: Bacteroides thetaiotaomicron; assay: Ratio of antibacterial (Bacteroides thetaiotaomicron) activities compared to that of trimethoprim and metronidazole; type: functional
Clostridioides difficile = assay: Ratio of antibacterial (Clostridium difficile) activities compared to that of trimethoprim and metronidazole; type: functional
Clostridium perfringens = assay: Ratio of antibacterial (Clostridium perfringens) activities compared to that of trimethoprim and metronidazole; type: functional
Dihydrofolate reductase [3] = target: T1, Dihydrofolate reductase (Rattus norvegicus, UniProt Q920D2); assay: In vitro inhibition of rat liver dihydrofolate reductase.; details: read-out: I50
T1 sequence (Q920D2 whole entry): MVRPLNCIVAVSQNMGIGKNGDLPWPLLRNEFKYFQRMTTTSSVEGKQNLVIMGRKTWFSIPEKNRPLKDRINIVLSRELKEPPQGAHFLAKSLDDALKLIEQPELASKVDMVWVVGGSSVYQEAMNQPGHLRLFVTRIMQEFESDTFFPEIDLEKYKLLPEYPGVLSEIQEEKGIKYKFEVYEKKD

Escherichia coli [4] = assay: Antibacterial (Escherichia coli) activity compared to trimethoprim.; type: functional
How it was run: (§1)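 Each MIC is divided by the MIC of trimethoprim run alongside. Serial dilutions were normally 0.1, 0.3, 1, 3, 10, etc., and occasionally 1, 5 and 10. For E. coli the value is the average over six strains.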

Fusobacterium nucleatum = assay: Ratio of antibacterial (Fusobacterium nucleatum) activities compared to that of trimethoprim and metronidazole; type: functional
Klebsiella pneumoniae [5] = assay: Antibacterial (Klebsiella pneumoniae CN3632) activity compared to trimethoprim.; type: functional; how it was run: as §1
[6] = tested on: Mycolicibacterium smegmatis; assay: Antibacterial (Mycobacterium smegmatis S3254) activity compared to trimethoprim.; type: functional; how it was run: as §1
Pasteurella multocida = assay: Antibacterial (Pasteurella multocides ATCC 6587) activity compared to trimethoprim.; type: functional; how it was run: as §1
Proteus vulgaris [7] = assay: Antibacterial (Proteus vulgaris CN329) activity compared to trimethoprim.; type: functional; how it was run: as §1
[8] = Antibacterial (Salmonella typhi CN512) activity compared to trimethoprim.; type: functional, salmonella typhosa
Shigella flexneri = assay: Antibacterial (Shigella flexneri CN6007) activity compared to trimethoprim.; type: functional; how it was run: as §1
Serratia marcescens = assay: Antibacterial (Serratia marcescens CN2398) activity compared to trimethoprim.; type: functional; how it was run: as §1
Streptococcus pyogenes [9] = assay: Antibacterial ([…] CN10) activity compared to trimethoprim.; type: functional; how it was run: as §1
Staphylococcus aureus [10] = assay: Antibacterial (Staphylococcus aureus CN491) activity compared to trimethoprim.; type: functional; how it was run: as §1
Klebsiella aerogenes [11] = assay: Antibacterial (Enterobacter aerogenes 2201/86) activity compared to trimethoprim.; type: functional; how it was run: as §1
Klebsiella aerogenes [12] = assay: Ratio of antibacterial (Enterobacter aerogenes, 2201/86) activities of compound and trimethoprim; type: functional; how it was run: as §1
Klebsiella pneumoniae [13] = assay: Ratio of antibacterial (Klebsiella pneumoniae CN3632) activities of compound and trimethoprim; type: functional; how it was run: as §1
Proteus vulgaris [14] = assay: Ratio of antibacterial (Proteus vulgaris CN329) activities of compound and trimethoprim; type: functional; how it was run: as §1
Shigella dysenteriae = assay: Ratio of antibacterial (Shigella dysentariae CN513) activities of compound and trimethoprim; type: functional
Staphylococcus aureus [15] = assay: Ratio of antibacterial (Staphylococcus aureus CN491) activities of compound and trimethoprim; type: functional; how it was run: as §1
Salmonella = assay: Ratio of antibacterial (Salmonella typhi CN512) activities of compound and trimethoprim; type: functional, salmonella typhosa
Escherichia coli [16] = assay: Ratio of antibacterial (Escherichia coli CN314) activities of compound and trimethoprim; type: functional
Dihydrofolate reductase [17] = target: T2, Dihydrofolate reductase (Escherichia coli, UniProt P0ABQ4); assay: In vitro inhibition of dihydrofolate reductase of Escherichia coli; details: read-out: I50
T2 sequence (P0ABQ4 whole entry): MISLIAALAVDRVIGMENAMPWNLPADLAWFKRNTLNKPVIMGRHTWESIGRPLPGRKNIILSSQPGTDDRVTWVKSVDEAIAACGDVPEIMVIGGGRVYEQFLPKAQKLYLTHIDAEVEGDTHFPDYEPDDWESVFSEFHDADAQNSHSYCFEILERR
How it was run: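 The E. coli DHFR assay contained 1 nM enzyme, with the lower limit for I50 arbitrarily set at 2 nM. I50 was estimated from plots of % inhibition of steady-state velocity vs log inhibitor concentration.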

Streptococcus pyogenes [18] = assay: Ratio of antibacterial (Streptococcus pyogenes CN10) activities of compound and trimethoprim

SMILES | MIC (Phocaeicola vulgatus) | MIC [2] | MIC (Clostridioides difficile) | MIC (Clostridium perfringens) | IC50 (Dihydrofolate reductase [3]) | MIC (Escherichia coli [4]) | MIC (Fusobacterium nucleatum) | MIC (Klebsiella pneumoniae [5]) | MIC [6] | MIC (Pasteurella multocida) | MIC (Proteus vulgaris [7]) | MIC [8] | MIC (Shigella flexneri) | MIC (Serratia marcescens) | MIC (Streptococcus pyogenes [9]) | MIC (Staphylococcus aureus [10]) | MIC (Klebsiella aerogenes [11]) | other results
C/C=C/c1cc(Cc2cnc(N)nc2N)cc(OC)c1OC | 0.8 µg/mL | 1.6 µg/mL | > 25 µg/mL | > 25 µg/mL | 57 µM | 6 µg/mL (≈ 20 µM) | 0.8 µg/mL | 10 µg/mL (≈ 33.3 µM) | 3 µg/mL (≈ 9.99 µM) | 10 µg/mL (≈ 33.3 µM) | 3 µg/mL (≈ 9.99 µM) | 3 µg/mL (≈ 9.99 µM) | 10 µg/mL (≈ 33.3 µM) | 1 µg/mL (≈ 3.33 µM) | 0.1 µg/mL (≈ 0.333 µM) | 0.1 µg/mL (≈ 0.333 µM) | 10 µg/mL (≈ 33.3 µM) | half-life [1]: 2.25 h
CCOc1cc(Cc2cnc(N)nc2N)cc(OC)c1OC |  |  |  |  | 140 µM | 2.6 µg/mL (≈ 8.54 µM) |  | 1 µg/mL (≈ 3.29 µM) | 1 µg/mL (≈ 3.29 µM) | 1 µg/mL (≈ 3.29 µM) | 1 µg/mL (≈ 3.29 µM) | 1 µg/mL (≈ 3.29 µM) | 1 µg/mL (≈ 3.29 µM) | 3 µg/mL (≈ 9.86 µM) | 0.3 µg/mL (≈ 0.986 µM) | 0.3 µg/mL (≈ 0.986 µM) | 1 µg/mL (≈ 3.29 µM) | half-life [1]: 3.13 h
C=CCc1cc(Cc2cnc(N)nc2N)cc(CCC)c1O | 0.8 µg/mL | 0.8 µg/mL | > 25 µg/mL | > 25 µg/mL | 2 µM | 5 µg/mL (≈ 16.8 µM) | 0.4 µg/mL | 30 µg/mL (≈ 101 µM) | 10 µg/mL (≈ 33.5 µM) | 30 µg/mL (≈ 101 µM) | 30 µg/mL (≈ 101 µM) | 100 µg/mL (≈ 335 µM) | 30 µg/mL (≈ 101 µM) | 3 µg/mL (≈ 10.1 µM) | 1 µg/mL (≈ 3.35 µM) | 3 µg/mL (≈ 10.1 µM) | 30 µg/mL (≈ 101 µM) | 
CCCc1cc(Cc2cnc(N)nc2N)cc(OC)c1OC | 1.6 µg/mL | 1.6 µg/mL | > 25 µg/mL | > 25 µg/mL | 37 µM | 6 µg/mL (≈ 19.8 µM) | 0.4 µg/mL | 10 µg/mL (≈ 33.1 µM) | 3 µg/mL (≈ 9.92 µM) | 10 µg/mL (≈ 33.1 µM) | 10 µg/mL (≈ 33.1 µM) | 3 µg/mL (≈ 9.92 µM) | 10 µg/mL (≈ 33.1 µM) | 3 µg/mL (≈ 9.92 µM) | 0.1 µg/mL (≈ 0.331 µM) | 0.1 µg/mL (≈ 0.331 µM) | 10 µg/mL (≈ 33.1 µM) | 
Cc1cc(Cc2cnc(N)nc2N)cc2c1OC(C)(C)C2 |  |  |  |  | 37 µM |  |  |  |  |  |  |  |  |  |  |  |  | MIC (Klebsiella aerogenes [12]): 30 µg/mL; MIC (Klebsiella pneumoniae [13]): 10 µg/mL; MIC (Proteus vulgaris [14]): 10 µg/mL; MIC (Shigella dysenteriae): 10 µg/mL; MIC (Staphylococcus aureus [15]): 3 µg/mL; MIC (Salmonella): 10 µg/mL; MIC (Escherichia coli [16]): 10 µg/mL; IC50 (Dihydrofolate reductase [17]): 0.055 µM; MIC (Streptococcus pyogenes [18]): 3 µg/mL
C/C=C/c1cc(Cc2cnc(N)nc2N)cc(/C=C/C)c1OC | 0.8 µg/mL | 0.4 µg/mL | 25 µg/mL | 25 µg/mL | 27 µM | 72 µg/mL (≈ 232 µM) | 1.6 µg/mL | 100 µg/mL (≈ 322 µM) | 2 µg/mL (≈ 6.44 µM) | 100 µg/mL (≈ 322 µM) | > 50 µg/mL | 100 µg/mL (≈ 322 µM) | 100 µg/mL (≈ 322 µM) | > 5 µg/mL | 0.1 µg/mL (≈ 0.322 µM) | 1 µg/mL (≈ 3.22 µM) | 100 µg/mL (≈ 322 µM) | 
COc1cc(Cc2cnc(N)nc2N)cc(CC(C)O)c1O (centres undefined) |  |  |  |  | 36 µM | 4 µg/mL (≈ 13.1 µM) |  | 10 µg/mL (≈ 32.9 µM) | 3 µg/mL (≈ 9.86 µM) | 3 µg/mL (≈ 9.86 µM) | 30 µg/mL (≈ 98.6 µM) | 10 µg/mL (≈ 32.9 µM) | 3 µg/mL (≈ 9.86 µM) | > 10 µg/mL | 3 µg/mL (≈ 9.86 µM) | 3 µg/mL (≈ 9.86 µM) | 3 µg/mL (≈ 9.86 µM) | 
C=CCOc1ccc(Cc2cnc(N)nc2N)cc1OC |  |  | > 25 µg/mL | > 25 µg/mL | 49 µM | 7.6 µg/mL (≈ 26.5 µM) | 0.8 µg/mL | 10 µg/mL (≈ 34.9 µM) | 3 µg/mL (≈ 10.5 µM) | 10 µg/mL (≈ 34.9 µM) | 3 µg/mL (≈ 10.5 µM) | 10 µg/mL (≈ 34.9 µM) | 10 µg/mL (≈ 34.9 µM) | 10 µg/mL (≈ 34.9 µM) | 3 µg/mL (≈ 10.5 µM) | 10 µg/mL (≈ 34.9 µM) | 10 µg/mL (≈ 34.9 µM) | 
